In ChEMBL document CHEMBL1140973, “New Pd(II) complexes of the synthesized 1-N-substituted thiosemicarbazones of 3-indole carboxaldehyde: characterization and antiamoebic assessment against E. histolytica” (Eur J Med Chem, 2008):

Tests used:
[1] = system: HEK293 (human); experiment: Cytotoxicity against human HEK293 cells after 44 hrs by MTT assay; conditions: HEK293, 44 h
[2] = system: Entamoeba histolytica; experiment: Antiamoebic activity against Entamoeba histolytica HM1:IMSS after 72 hrs by microplate method; assay type: functional, organism-based
Outline: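 E. histolytica HM1:IMSS trophozoites in a microplate assay. Samples in DMSO plus medium (1 mg/mL), diluted to 0.1 mg/mL, then twofold serial dilutions. Inoculum 1.7 × 10^4 amoebae/well (viability by trypan blue), N2-gassed, 37 °C for 72 h. Cells methanol-fixed, eosin-stained, dye released in 0.1 N NaOH, OD 490 nm. % inhibition vs untreated control against log dose; IC50 by linear regression.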

[3] = Safety index, IC50 for transformed human kidney epithelial cells to IC50 for Entamoeba histolytica HM1:IMSS
[4] = Safety index, IC50 for human […] to IC50 for Entamoeba histolytica HM1:IMSS; assay type: toxicity, cell-based; conditions: read-out: Ratio IC50
Outline: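 Safety index = IC50 in human kidney epithelial cells (MTT, 44 h + 4 h) divided by IC50 against E. histolytica HM1:IMSS (microplate eosin assay, 72 h).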

SMILES | IC50 [1] [µM] | IC50 [2] [µM] | selectivity ratio [3] | selectivity ratio [4]
CCCCN(C)C(=S)N/N=C\c1c[nH]c2ccccc12 | > 100 | 5.5 | > 18.2 | 
Fc1ccc(NC(=S)N/N=C\c2c[nH]c3ccccc23)c(F)c1 |  | 6.05 |  | > 16.5
Cc1ccc(NC(=S)N/N=C\c2c[nH]c3ccccc23)cc1 | > 100 | 3.25 | > 30.8 | 
CC(C)NC(=S)N/N=C\c1c[nH]c2ccccc12 | > 100 | 7.64 | > 13.1 | 
CC(C)CNC(=S)N/N=C\c1c[nH]c2ccccc12 | > 100 | 5.76 | > 17.4 | 
CCCNC(=S)N/N=C\c1c[nH]c2ccccc12 | > 100 | 6.84 | > 14.6 | 
Cc1cccc(NC(=S)N/N=C\c2c[nH]c3ccccc23)c1 | > 100 | 1.29 | > 77.5 | 
S=C(NCc1ccccc1Cl)N/N=C\c1c[nH]c2ccccc12 | > 100 | 3.28 | > 30.5 | 
CCN(CC)C(=S)N/N=C\c1c[nH]c2ccccc12 | > 100 | 2.58 | > 38.8 | 
Cc1ncc([N+](=O)[O-])n1CCO [METRONIDAZOLE] | > 100 |  | > 55.2 | 
CN(Cc1ccccc1)C(=S)N/N=C\c1c[nH]c2ccccc12 | > 100 | 2.46 | > 40.6 | 
CCCCNC(=S)N/N=C\c1c[nH]c2ccccc12 | > 100 | 4.09 | > 24.4 | 
Cc1ccccc1NC(=S)N/N=C\c1c[nH]c2ccccc12 | > 100 | 2.05 | > 48.8 | 
NC(=S)N/N=C\c1c[nH]c2ccccc12 | > 100 | 11.5 | > 8.68 | 
